Results reported in article PMC8994735 (Targeted Oncology, 2021).
Like-named read-outs stand apart in the source and are kept apart here.

Tested on: East Asian patients with advanced nonhematologic malignancies
Type: in vivo, human
Summary of the method: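 AEs were graded by NCI CTCAE v4.03 in all patients receiving ≥ 1 oral dose, given once daily or once weekly in 28-day cycles for up to 12 months. Follow-up lasted 30 days after the last dose. Entry required ECOG 0–1, fasting glucose ≤ 130 mg/dL and triglycerides ≤ 300 mg/dL. Summaries were descriptive.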

[1] = QW dose escalation 20 mg (n = 3)
[2] = QW dose escalation 30 mg (n = 3)

Compound: CC(C)n1nc(-c2ccc3oc(N)nc3c2)c2c(N)ncnc21 [sapanisertib]
- Treatment-related AE hyperglycemia (QW arm): 50%
- Treatment-related AE nausea (QW arm): 100%
- AEs resulting in discontinuation [1]: 0 n (%)
- AEs resulting in dose interruption [1]: 2 (67) n (%)
- AEs resulting in dose reduction [1]: 0 n (%)
- Any AE [1]: 3 (100) n (%)
- Any grade ≥ 3 AE [1]: 3 (100) n (%)
- On-study deaths [1]: 0 n (%)
- SAEs [1]: 2 (67) n (%)
- Treatment-related AE [1]: 3 (100) n (%)
- Treatment-related SAEs [1]: 1 (33) n (%)
- Treatment-related grade ≥ 3 AE [1]: 1 (33) n (%)
- AEs resulting in discontinuation [2]: 1 (33) n (%)
- AEs resulting in dose interruption [2]: 1 (33) n (%)
- AEs resulting in dose reduction [2]: 0 n (%)
- Any AE [2]: 3 (100) n (%)
- Any grade ≥ 3 AE [2]: 1 (33) n (%)
- On-study deaths [2]: 0 n (%)
- SAEs [2]: 1 (33) n (%)
- Treatment-related AE [2]: 3 (100) n (%)
- Treatment-related SAEs [2]: 0 n (%)
- Treatment-related grade ≥ 3 AE [2]: 0 n (%)
- AE by preferred term: Abdominal pain (QW dosing n = 6): 1 (17) n (%)
- AE by preferred term: Alanine aminotransferase increased (QW dosing n = 6): 3 (50) n (%)
- AE by preferred term: Anemia (QW dosing n = 6): 1 (17) n (%)
- AE by preferred term: Aspartate aminotransferase increased (QW dosing n = 6): 3 (50) n (%)
- AE by preferred term: Blood alkaline phosphatase increased (QW dosing n = 6): 4 (67) n (%)
- AE by preferred term: Blood bilirubin increased (QW dosing n = 6): 2 (33) n (%)
- AE by preferred term: Decreased appetite (QW dosing n = 6): 3 (50) n (%)
- AE by preferred term: Diarrhea (QW dosing n = 6): 1 (17) n (%)
- AE by preferred term: Erythema (QW dosing n = 6): 1 (17) n (%)
- AE by preferred term: Fatigue (QW dosing n = 6): 2 (33) n (%)
- AE by preferred term: Gamma-glutamyltransferase increased (QW dosing n = 6): 2 (33) n (%)
- AE by preferred term: Headache (QW dosing n = 6): 1 (17) n (%)
- AE by preferred term: Hiccups (QW dosing n = 6): 2 (33) n (%)
- AE by preferred term: Hyperglycemia (QW dosing n = 6): 4 (67) n (%)
- AE by preferred term: Hypokalemia (QW dosing n = 6): 1 (17) n (%)
- AE by preferred term: Lymphocyte count decreased (QW dosing n = 6): 1 (17) n (%)
- AE by preferred term: Nausea (QW dosing n = 6): 6 (100) n (%)
- AE by preferred term: Platelet count decreased (QW dosing n = 6): 1 (17) n (%)
- AE by preferred term: Pyrexia (QW dosing n = 6): 1 (17) n (%)
- AE by preferred term: Stomatitis (QW dosing n = 6): 2 (33) n (%)
- AE by preferred term: Vomiting (QW dosing n = 6): 3 (50) n (%)
- AE by preferred term: Weight decreased (QW dosing n = 6): 3 (50) n (%)
- Grade ≥ 3 AE: Alanine aminotransferase increased (QW dosing n = 6): 1 (17) n (%)
- Grade ≥ 3 AE: Aspartate aminotransferase increased (QW dosing n = 6): 1 (17) n (%)
- Grade ≥ 3 AE: Cholangitis acute (QW dosing n = 6): 1 (17) n (%)
- Grade ≥ 3 AE: Enteritis (QW dosing n = 6): 1 (17) n (%)
- Grade ≥ 3 AE: Gamma-glutamyltransferase increased (QW dosing n = 6): 2 (33) n (%)
- Grade ≥ 3 AE: Hyperglycemia (QW dosing n = 6): 1 (17) n (%)
- Grade ≥ 3 AE: Lymphocyte count decreased (QW dosing n = 6): 1 (17) n (%)
- Grade ≥ 3 AE: Malignant neoplasm progression (QW dosing n = 6): 1 (17) n (%)
- Patients with ≥ 1 grade 3 or higher AE (QW dosing n = 6): 4 (67) n (%)
- AEs resulting in discontinuation (QW total (n = 6)): 1 (17) n (%)
- AEs resulting in dose interruption (QW total (n = 6)): 3 (50) n (%)
- AEs resulting in dose reduction (QW total (n = 6)): 0 n (%)
- Any AE (QW total (n = 6)): 6 (100) n (%)
- Any grade ≥ 3 AE (QW total (n = 6)): 4 (67) n (%)
- On-study deaths (QW total (n = 6)): 0 n (%)
- SAEs (QW total (n = 6)): 3 (50) n (%)
- Treatment-related AE (QW total (n = 6)): 6 (100) n (%)
- Treatment-related SAEs (QW total (n = 6)): 1 (17) n (%)
- Treatment-related grade ≥ 3 AE (QW total (n = 6)): 1 (17) n (%)
- AE by preferred term: Abdominal pain (Total n = 28): 4 (14) n (%)
- AE by preferred term: Alanine aminotransferase increased (Total n = 28): 7 (25) n (%)
- AE by preferred term: Anemia (Total n = 28): 6 (21) n (%)
- AE by preferred term: Aspartate aminotransferase increased (Total n = 28): 9 (32) n (%)
- AE by preferred term: Blood alkaline phosphatase increased (Total n = 28): 4 (14) n (%)
- AE by preferred term: Blood bilirubin increased (Total n = 28): 2 (7) n (%)
- AE by preferred term: Constipation (Total n = 28): 4 (14) n (%)
- AE by preferred term: Decreased appetite (Total n = 28): 14 (50) n (%)
- AE by preferred term: Diarrhea (Total n = 28): 3 (11) n (%)
- AE by preferred term: Erythema (Total n = 28): 3 (11) n (%)
- AE by preferred term: Erythema multiforme (Total n = 28): 2 (7) n (%)
- AE by preferred term: Fatigue (Total n = 28): 9 (32) n (%)
- AE by preferred term: Gamma-glutamyltransferase increased (Total n = 28): 4 (14) n (%)
- AE by preferred term: Gastrointestinal inflammation (Total n = 28): 2 (7) n (%)
- AE by preferred term: Headache (Total n = 28): 3 (11) n (%)
- AE by preferred term: Hiccups (Total n = 28): 2 (7) n (%)
- AE by preferred term: Hyperglycemia (Total n = 28): 13 (46) n (%)
- AE by preferred term: Hypokalemia (Total n = 28): 4 (14) n (%)
- AE by preferred term: Lymphocyte count decreased (Total n = 28): 5 (18) n (%)
- AE by preferred term: Nausea (Total n = 28): 17 (61) n (%)
- AE by preferred term: Neutrophil count decreased (Total n = 28): 2 (7) n (%)
- AE by preferred term: Platelet count decreased (Total n = 28): 7 (25) n (%)
- AE by preferred term: Pruritus (Total n = 28): 2 (7) n (%)
- AE by preferred term: Pyrexia (Total n = 28): 5 (18) n (%)
- AE by preferred term: Rash erythematous (Total n = 28): 2 (7) n (%)
- AE by preferred term: Rash maculo-papular (Total n = 28): 5 (18) n (%)
- AE by preferred term: Rash pustular (Total n = 28): 2 (7) n (%)
- AE by preferred term: Stomatitis (Total n = 28): 16 (57) n (%)
- AE by preferred term: Urticaria (Total n = 28): 3 (11) n (%)
- AE by preferred term: Vomiting (Total n = 28): 8 (29) n (%)
- AE by preferred term: Weight decreased (Total n = 28): 10 (36) n (%)
- AE by preferred term: White blood cell count decreased (Total n = 28): 4 (14) n (%)
- Grade ≥ 3 AE: Acute myocardial infarction (Total n = 28): 1 (4) n (%)
- Grade ≥ 3 AE: Alanine aminotransferase increased (Total n = 28): 1 (4) n (%)
- Grade ≥ 3 AE: Aspartate aminotransferase increased (Total n = 28): 2 (7) n (%)
- Grade ≥ 3 AE: Blood creatine phosphokinase increased (Total n = 28): 1 (4) n (%)
- Grade ≥ 3 AE: Cholangitis acute (Total n = 28): 1 (4) n (%)
- Grade ≥ 3 AE: Decreased appetite (Total n = 28): 1 (4) n (%)
- Grade ≥ 3 AE: Diarrhea (Total n = 28): 1 (4) n (%)
- Grade ≥ 3 AE: Enteritis (Total n = 28): 1 (4) n (%)
- Grade ≥ 3 AE: Gamma-glutamyltransferase increased (Total n = 28): 3 (11) n (%)
- Grade ≥ 3 AE: Gastrointestinal inflammation (Total n = 28): 1 (4) n (%)
- Grade ≥ 3 AE: Genital herpes (Total n = 28): 1 (4) n (%)
- Grade ≥ 3 AE: Gingivitis (Total n = 28): 1 (4) n (%)
- Grade ≥ 3 AE: Hyperglycemia (Total n = 28): 1 (4) n (%)
- Grade ≥ 3 AE: Jaundice cholestatic (Total n = 28): 1 (4) n (%)
- Grade ≥ 3 AE: Lymphocyte count decreased (Total n = 28): 3 (11) n (%)
- Grade ≥ 3 AE: Malignant neoplasm progression (Total n = 28): 1 (4) n (%)
- Grade ≥ 3 AE: Nausea (Total n = 28): 2 (7) n (%)
- Grade ≥ 3 AE: Neutrophil count decreased (Total n = 28): 1 (4) n (%)
- Grade ≥ 3 AE: Platelet count decreased (Total n = 28): 1 (4) n (%)
- Grade ≥ 3 AE: Post herpetic neuralgia (Total n = 28): 1 (4) n (%)
- Grade ≥ 3 AE: Pruritus (Total n = 28): 1 (4) n (%)
- Grade ≥ 3 AE: Rash maculo-papular (Total n = 28): 2 (7) n (%)
- Grade ≥ 3 AE: Rash pustular (Total n = 28): 1 (4) n (%)
- Grade ≥ 3 AE: Renal impairment (Total n = 28): 1 (4) n (%)
- Grade ≥ 3 AE: Sepsis (Total n = 28): 1 (4) n (%)
- Grade ≥ 3 AE: Stomatitis (Total n = 28): 2 (7) n (%)
- Grade ≥ 3 AE: Urticaria (Total n = 28): 1 (4) n (%)
- Grade ≥ 3 AE: White blood cell count decreased (Total n = 28): 1 (4) n (%)
- Patients with ≥ 1 grade 3 or higher AE (Total n = 28): 18 (64) n (%)
- Patients reporting at least one AE (across all doses): 100%
- Discontinued treatment due to AEs (both arms): Four
- On-study deaths (whole study): no on-study deaths
